# Compound activity from PubChem BioAssay.
# MPTP block = mitochondrial permeability transition pore inhibitors, primary screen, biochemical, isolated mouse mitochondria, absorbance. Ca2+ swelling absorbance, 30 min. inhibition, % at 10 µM. 1.4% of 360,000 active. AID 602449, 2012;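 active = inhibition of 50% or more, scaled per plate between neutral and stimulator controls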;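 note: 0% = DMSO wells given calcium and 100% = 1 mM EGTA wells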
# ATG4B inh = ATG4B protease inhibitors, primary screen, biochemical, fluorescence, uHTS. Cysteine protease ATG4B (Homo sapiens), Q9Y4P1. ATG4B cleavage of LC3-PLA2, NBD-HPC fluorescence, 1 h. inhibition, % at 8.33 µM. 0.51% of 340,000 active; in the data active = inhibition above about 40%
# Target sequence (Q9Y4P1 whole entry, looked up): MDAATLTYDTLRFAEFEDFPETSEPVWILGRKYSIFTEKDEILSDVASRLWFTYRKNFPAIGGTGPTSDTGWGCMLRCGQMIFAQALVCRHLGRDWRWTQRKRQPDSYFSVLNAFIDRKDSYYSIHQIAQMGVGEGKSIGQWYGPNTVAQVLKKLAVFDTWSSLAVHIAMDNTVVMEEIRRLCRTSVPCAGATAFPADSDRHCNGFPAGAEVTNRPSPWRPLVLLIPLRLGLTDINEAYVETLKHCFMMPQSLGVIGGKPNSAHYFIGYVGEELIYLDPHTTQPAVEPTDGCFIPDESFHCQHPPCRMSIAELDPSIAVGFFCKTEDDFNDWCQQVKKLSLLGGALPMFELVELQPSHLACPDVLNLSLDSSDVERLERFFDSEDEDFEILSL
# MC4R antagonist = MC4R antagonists of cAMP signaling, primary screen, cell-based, TR-FRET, antagonist arm of biased-ligand search | Melanocortin receptor 4 (Homo sapiens), P32245 | 0.48% of 360,000 active | inhibition, % at 6.5 µM | MC4R-expressing cells, MTII-stimulated cAMP, LANCE TR-FRET;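 active = inhibition above its plate's cutoff, the mean of tested wells on that plate plus 3 SD, cut at about 29% in these data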;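 note: 0% = Melanotan II alone and 100% = Melanotan II plus saturating MCL0020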
# Target sequence (P32245 whole entry, looked up): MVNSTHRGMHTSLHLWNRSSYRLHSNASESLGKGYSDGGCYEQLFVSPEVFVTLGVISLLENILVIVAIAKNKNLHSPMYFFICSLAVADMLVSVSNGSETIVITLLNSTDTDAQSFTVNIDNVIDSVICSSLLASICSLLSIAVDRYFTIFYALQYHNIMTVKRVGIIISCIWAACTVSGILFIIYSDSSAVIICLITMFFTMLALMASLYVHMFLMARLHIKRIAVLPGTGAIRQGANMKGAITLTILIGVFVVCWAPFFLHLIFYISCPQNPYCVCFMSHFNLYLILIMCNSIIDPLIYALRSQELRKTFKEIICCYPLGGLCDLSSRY
#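 Assay system: U2OS-MC4R stable cell line; Also added: Melanotan II; Technique: Eu-cAMP/anti-cAMP TR-FRET, emission 671 nm; Times: 30-min compound, 1-h challenge, 1-h detection, room temperature.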
# SMARCA2 activ = SMARCA2 (BRM) function activators, primary screen, cell-based, luminescence, high throughput | MG213 cells, MMTV-luciferase reporter, dexamethasone, overnight | activation, % at 9.1 µM | 1% of 370,000 active; in the data active = activation above about 7.8%;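 note: 0% = vehicle wells and 100% = reference activator wells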
# MC4R ag barr = MC4R agonists recruiting beta-arrestin, primary screen, cell-based, luminescence, agonist arm of biased-ligand search; Melanocortin receptor 4 (Homo sapiens), P32245; U2OS MC4R beta-arrestin complementation; percent of melanotan II response, DMSO zero; activation, % at 8.9 µM; 0.98% of 360,000 active; AID 540308, 2011;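 active = activation above a per-plate cutoff, the mean activation of sample wells on that plate plus 3 SD, cut at about 8% in these data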
# MPTP counter = fluorescence retest of MPTP screen hits in isolated mitochondria, single concentration; shares compounds with MPTP block; membrane potential, Rhodamine 123 fluorescence; inhibition, % at 10 µM; 78% of 5,000 active; in the data active = inhibition above about 22%;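 note: 0% = DMSO vehicle and 100% = positive control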
# MPTP swell DR = mitochondrial permeability transition pore inhibitors, dose response, biochemical, absorbance, uHTS hits | shares compounds with MPTP block | isolated mitochondria swelling | 58% of 780 active | IC50, µM | AID 651561, 2012; in the data active = IC50 below about 20 µM
# MPTP cs DR = fluorescent counter-screen in isolated mitochondria, dose response, counter-screen for MPTP inhibitor project, biochemical, fluorescence, uHTS hits; shares compounds with MPTP block; isolated mitochondria counterscreen, fluorescence read-out; IC50, µM; 49% of 780 active; in the data active = IC50 below about 80 µM
# Numbers without * were called inactive; i = inactive; nt = no result given. An excerpt weighted towards active compounds, which were near 4.1% of everything screened.
SMILES,MPTP block,ATG4B inh,MC4R antagonist,SMARCA2 activ,MC4R ag barr,MPTP counter,others
COc1ccc(CCNc2c(C)c(C)nc3ncnn23)cc1,74.5*,1.3,14.0,-6.6,0.1,82.5*,
Cn1c(=O)oc2cc(S(=O)(=O)N3CCN(c4ccc(F)cc4)CC3)ccc21,-0.1,-8.4,11.2,0.8,0.6,nt,
COc1ccc(F)cc1-c1cc(C(C)=O)c2n(c1=O)CCC2,nt,nt,nt,-1.8,nt,nt,
Cc1ccc(C2(c3noc(CN4CCC(c5ccncc5)CC4)n3)CCCC2)cc1,69.3*,-0.3,23.4,-2.5,-0.5,46.4*,
O=S(=O)(NC1c2cccc3cccc(c23)C1N1CCNCC1)c1ccc(Cl)cc1 (stereo unspecified),80.7*,-2.2,26.6,-0.6,4.1,-8.4,MPTP swell DR=3.25*;MPTP cs DR=>80
Cn1c(=O)[nH]c(=O)c2c1nc(NCCCO)n2Cc1ccc(F)cc1,-1.2,-14.4,-4.9,-0.4,-1.6,nt,
O=S(=O)(c1ccc(Br)s1)N1CCN(c2ccnc3cc(Cl)ccc23)CC1,64.9*,-6.6,6.1,-8.1,0.3,36.0*,
Cc1cc(C)c(S(=O)(=O)Nc2ccc3c4c(cccc24)CC3)c(C)c1,-2.9,10.6,-25.7,-2.2,1.4,nt,
CCN(C(=O)Nc1cccc(Cl)c1)c1ccccc1,0.1,2.3,-1.4,-0.2,-0.2,nt,
COc1ccc(Cn2cc(CN3[C@@H](c4ccccc4)COc4cc(Br)ccc4S3(=O)=O)nn2)cc1,nt,nt,nt,3.3,nt,nt,
CCCCOCCCNC(=O)C[C@H]1C[C@@]2(C(=O)OCC)CCCC3=C2N(CCC3)C1=O,nt,nt,nt,1.7,nt,nt,
O=C(Nc1cccc(Cl)c1)N(CCN1CCOCC1)Cc1ccccc1F,79.2*,-1.5,-0.8,-2.6,1.3,77.3*,
CC(C)NC(=O)C1C(c2ccc(C(F)(F)F)cc2)=Nc2ccccc2N1C(=O)c1cccc(C(F)(F)F)c1 (stereo unspecified),2.2,nt,nt,0.7,nt,nt,
CCN(CC)CCCNC(=O)CSc1nc2cccnc2n1C,nt,nt,nt,-1.6,nt,nt,
CCCCNC(=O)NCCCN1CCN(c2ccc(F)cc2)CC1,nt,nt,nt,-3.5,nt,nt,
COC(=O)CC1C(=O)NCCN1C(=S)Nc1ccccc1 (stereo unspecified),17.5,-0.6,7.3,-0.5,-2.6,nt,
COc1ccc2c(CC(=O)Nc3nc(C)cs3)coc2c1,-0.7,-5.9,5.1,1.3,-1.9,nt,
CC(Nc1ncnc2ccccc12)c1ccccc1 (stereo unspecified),95.9*,8.2,-1.4,-6.0,-2.3,83.0*,
CC(C)c1ccc(NC(=S)Nc2ccc(OC(F)(F)F)cc2)cc1,89.7*,3.5,6.2,2.2,1.8,89.8*,
CCOC(=O)c1sc(NC(=O)CSc2nc3c(cc2C#N)CCCCC3)c(C#N)c1C,91.2*,-1.5,4.2,-1.4,-1.8,3.7,MPTP swell DR=>100;MPTP cs DR=9.79*
CCN(CC)S(=O)(=O)c1ccc(N2CCN(c3ccccc3OC)CC2)c(N)c1,107.6*,-12.4,-7.3,-5.5,-0.9,98.1*,
CC1(c2nnnn2-c2ccc(F)cc2)CCCC(=O)N1CCc1c[nH]c2ccccc12 (stereo unspecified),nt,nt,nt,-1.9,nt,nt,
COC[C@H]1CCCN1c1ccc2c(c1)O[C@H](C)CCN(C1CC1)S2(=O)=O,nt,nt,nt,-0.7,nt,nt,
O=C(Nc1cccc(C(F)(F)F)c1)NC1CCCCC1,92.7*,36.0,11.3,4.0,1.2,119.2*,
CC(=O)N1CCN(C(=O)CCn2nnc3ccccc32)CC1,nt,nt,nt,-1.4,nt,nt,
SMILES,MPTP block,ATG4B inh,MC4R antagonist,SMARCA2 activ,MC4R ag barr,MPTP counter,others
COc1ccc(S[C@]2(C(=O)N3CCCC3)CC(=O)N(c3ccsc3)[C@@H]2c2ccc(OC)cc2)cc1,nt,nt,nt,-4.8,nt,nt,
C=CCCC1CN(Cc2ccc(OC)cc2)S(=O)(=O)c2c(cccc2N2CCCCC2)O1 (stereo unspecified),nt,nt,nt,-2.9,nt,nt,
CC1CCN(CCCCOc2ccc(C(C)(C)C)cc2)CC1,53.5*,-1.6,10.4,-2.6,1.6,6.7,MPTP swell DR=6.79*;MPTP cs DR=13.4*
O=C(Nc1cccc(Cl)c1)Nc1cccc(Cl)c1,102.5*,9.2,-2.4,-0.3,4.5,88.1*,
Cn1c(=O)c2c(nc(NCCOc3ccc(C(C)(C)C)cc3)n2C)n(C)c1=O,101.1*,2.3,21.4,-1.1,-4.0,6.3,MPTP swell DR=2.3*;MPTP cs DR=36.4*
O=C(N/N=C/c1sc(N2CCOCC2)nc1-c1ccccc1)c1ccccc1Cl,-1.5,-4.0,-4.8,3.5,3.0,nt,
COc1ccc2c(c1)CNC2CS(=O)(=O)NCCc1ccccc1 (stereo unspecified),nt,nt,nt,-0.7,nt,nt,
CSc1ncc(Cl)c(C(=O)Nc2cccc(C)c2)n1,0.1,-7.2,1.2,-1.1,0.7,nt,
COCCN1Cc2cc(C(=O)OC)c3c(c2C1=O)c1cc(F)ccc1n3S(=O)(=O)c1ccc(C)cc1,nt,nt,nt,-3.1,nt,nt,
COc1ccc2c(c1)CN1C(=O)N(C3CCCC3)S(=O)(=O)CC21 (stereo unspecified),nt,nt,nt,2.4,nt,nt,
O=C(Nc1ccc(Br)cc1)c1ccc(F)c(S(=O)(=O)NCc2cccs2)c1,96.8*,-5.3,19.6,-6.4,0.7,93.6*,
O=C(CNC(=O)c1sc2ccccc2c1Cl)NC1CC1,-0.9,5.1,-2.2,3.3,0.2,nt,
Cc1cccc2sc(NNC(=O)c3cc(-c4cccs4)nc4ccccc34)nc12,68.0*,-3.5,8.5,-8.5,-1.6,86.9*,
COc1cc(CNCCO)cc(Cl)c1OCc1ccccc1Cl,80.0*,1.7,19.5,-4.3,1.0,-11.5,MPTP swell DR=5.51*;MPTP cs DR=>80
CC(=O)Nc1nc(-c2ccc(Cl)cc2)ns1,87.8*,0.4,3.1,-1.0,-0.3,60.4*,
CC(C)S(=O)(=O)c1csc(NC(=O)Nc2ccc(Cl)cc2)c1,76.3*,-10.3,14.5,2.8,1.0,79.2*,
O=C(NCc1ccc(F)c(F)c1)C1CCCN(c2nc3ccccc3o2)C1 (stereo unspecified),nt,nt,nt,-3.9,nt,nt,
O=C(NC1=N[C@@]2(C=C3CCCCC3n3c(=O)n(-c4ccccc4)c(=O)n32)[C@H](Cc2ccccc2)N1Cc1ccccc1)c1ccccc1 (stereo partly specified),nt,nt,nt,-5.3,nt,nt,
